According to ChEMBL document CHEMBL1126550, “Nanomolar-affinity, non-peptide oxytocin receptor antagonists” (J Med Chem, 1993):

Columns and labels:
[1] = target: T1, Oxytocin receptor (Rattus norvegicus, UniProt P70536); assay: Inhibition of radioligand [3H]oxytocin binding at the oxytocin (OT) receptor in rat uterine tissue
T1 sequence (P70536 whole entry): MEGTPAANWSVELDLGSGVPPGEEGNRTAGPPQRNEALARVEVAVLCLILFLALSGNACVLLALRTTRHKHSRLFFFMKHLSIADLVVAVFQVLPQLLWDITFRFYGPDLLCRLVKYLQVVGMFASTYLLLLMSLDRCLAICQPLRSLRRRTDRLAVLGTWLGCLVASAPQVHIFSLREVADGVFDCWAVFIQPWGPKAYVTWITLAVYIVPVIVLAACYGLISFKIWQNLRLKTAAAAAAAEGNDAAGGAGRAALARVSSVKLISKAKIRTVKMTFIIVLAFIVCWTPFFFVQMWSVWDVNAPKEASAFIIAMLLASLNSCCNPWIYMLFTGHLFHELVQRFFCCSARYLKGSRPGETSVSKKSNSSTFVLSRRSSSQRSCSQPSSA
Method in brief: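 Uteri taken from rats given diethylstilbestrol dipropionate (0.3 mg/kg ip, 18–24 h before), crude membranes. 1 nM [3H]OT (30–60 Ci/mmol), equilibrium 60 min at 22 °C in 50 mM Tris-HCl, 5 mM MgCl2, 0.1% BSA, pH 7.4. Nonspecific binding with 1 mM unlabeled OT. Filtered on glass fiber. Initial single-concentration screen, then IC50 from seven concentrations by linear regression.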

[2] = target: Vasopressin V1 receptor (Rattus norvegicus, UniProt P48974+P30560); assay: Inhibition of radioligand [3H]AVP binding to the vasopressin V1 receptor in rat liver tissue
Method in brief: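 Crude membranes from male rat liver (V1 sites) competed with 1 nM [3H]AVP (80–90 Ci/mmol). Equilibrium 30 min, 30 °C, buffer 100 mM Tris-HCl, 5 mM MgCl2, 0.1% BSA, 50 μM PMSF, 50 μg/mL bacitracin, pH 8.0. 10 μM unlabeled AVP for nonspecific binding. Filtration through glass-fiber filters. IC50 from linear regression over seven concentrations.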

[3] = target: Vasopressin V2 receptor (Rattus norvegicus, UniProt Q00788); assay: Inhibition of radioligand [3H]-AVP binding to the vasopressin V2 receptor in rat kidney tissue
Method in brief: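 [3H]AVP (80–90 Ci/mmol) at 2 nM competed on crude membranes from male rat kidney medulla (V2 sites). Equilibrium 30 min at 30 °C in 100 mM Tris-HCl, 5 mM MgCl2, 0.1% BSA, 50 μM PMSF, 50 μg/mL bacitracin, pH 8.0. Nonspecific binding with 10 μM unlabeled AVP. Glass-fiber filtration. IC50 by linear regression of % inhibition vs log concentration, seven concentrations.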

Vasopressin V2 receptor, sequence (Q00788 whole entry): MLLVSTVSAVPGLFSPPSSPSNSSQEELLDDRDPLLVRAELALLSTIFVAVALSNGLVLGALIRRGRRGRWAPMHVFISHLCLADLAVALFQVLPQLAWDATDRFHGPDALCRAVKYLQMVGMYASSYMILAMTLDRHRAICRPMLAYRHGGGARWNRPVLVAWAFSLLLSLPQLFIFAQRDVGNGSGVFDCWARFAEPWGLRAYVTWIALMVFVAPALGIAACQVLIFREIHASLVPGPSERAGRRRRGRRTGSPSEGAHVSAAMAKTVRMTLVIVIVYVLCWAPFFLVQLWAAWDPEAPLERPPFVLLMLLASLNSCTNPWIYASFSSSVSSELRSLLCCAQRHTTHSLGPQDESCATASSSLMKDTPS

| IC50 [1] | IC50 [2] | IC50 [3] | Structure (SMILES) |
| --- | --- | --- | --- |
| 140 nM | 1000 nM | 9600 nM | CC1(C)[C@@H]2CC[C@@]1(CS(=O)(=O)N1CCC3(CCc4ccccc43)CC1)[C@@H](NC(=O)CCN)C2 |
| 94 nM | 5800 nM | 21000 nM | CC1(C)[C@@H]2CC[C@@]1(CS(=O)(=O)N1CCC3(CCc4ccccc43)CC1)[C@@H](NC(=O)CCc1c[nH]cn1)C2 |
| 12 nM | 2300 nM | 5100 nM | CC1(C)[C@@H]2CC[C@@]1(CS(=O)(=O)N1CCC3(CCc4ccccc43)CC1)[C@@H](NC(=O)[C@H](N)CCC(N)=O)C2 |
| 170 nM | 4000 nM | 15000 nM | CCC(C(=O)N[C@H]1C[C@H]2CC[C@]1(CS(=O)(=O)N1CCC3(CCc4ccccc43)CC1)C2(C)C)c1c[nH]cn1 (stereo not given in full) |
| 55 nM | 2800 nM | 7900 nM | CC1(C)[C@@H]2CC[C@@]1(CS(=O)(=O)N1CCC3(CCc4ccccc43)CC1)[C@@H](NC(=O)[C@@H](N)CCC(N)=O)C2 |
| 45 nM | 5200 nM | 12000 nM | CC1(C)[C@@H]2CC[C@@]1(CS(=O)(=O)N1CCC3(CCc4ccccc43)CC1)[C@@H](NC(=O)[C@H](N)CCS(C)(=O)=O)C2 |
| 12 nM | 890 nM | 2400 nM | CC1(C)[C@@H]2CC[C@@]1(CS(=O)(=O)N1CCC3(CCc4ccccc43)CC1)[C@@H](NC(=O)[C@@H](N)CCS(C)(=O)=O)C2 |
| 95 nM | 3900 nM | 6500 nM | CC1(C)[C@@H]2CC[C@@]1(CS(=O)(=O)N1CCC3(CCc4ccccc43)CC1)[C@@H](NC(=O)Cc1ccccn1)C2 |
| 2.2 nM | 2300 nM | 810 nM | CC1(C)[C@@H]2CC[C@@]1(CS(=O)(=O)N1CCC3(CCc4ccccc43)CC1)[C@@H](NC(=O)[C@H](CCC(N)=O)NC(=O)Cc1c[nH]cn1)C2 |
| 1.7 nM | 1900 nM | 620 nM | Cn1cnc(CC(=O)N[C@@H](CCC(N)=O)C(=O)N[C@H]2C[C@H]3CC[C@]2(CS(=O)(=O)N2CCC4(CCc5ccccc54)CC2)C3(C)C)c1 |
| 38 nM | 4000 nM | 6700 nM | CC1(C)[C@@H]2CC[C@@]1(CS(=O)(=O)N1CCC3(CCc4ccccc43)CC1)[C@@H](NC(=O)C(N)CCS(N)(=O)=O)C2 (stereo not given in full) |
| 49 nM | 1700 nM | 3400 nM | CN(C)[C@H](Cc1c[nH]cn1)C(=O)N[C@H]1C[C@H]2CC[C@]1(CS(=O)(=O)N1CCC3(CCc4ccccc43)CC1)C2(C)C |
| 140 nM | > 3000 nM | > 3000 nM | CC1(C)[C@@H]2CC[C@@]1(CS(=O)(=O)N1CCC3(CCc4ccccc43)CC1)[C@@H](NC(=O)CCn1ccnc1)C2 |

The next lines start with the molecule.

| Structure (SMILES) | IC50 [1] | IC50 [2] | IC50 [3] |
| --- | --- | --- | --- |
| CC(C)[C@H](N)C(=O)NC[C@@]1(O)C[C@H]2CC[C@]1(CS(=O)(=O)N1CCC3(C=Cc4ccccc43)CC1)C2(C)C | 43 nM | 290 nM | 4900 nM |
| CNC1CCN([C@H]2C[C@H]3CC[C@]2(CS(=O)(=O)N2CCC4(CCc5ccccc54)CC2)C3(C)C)C1=O (stereo not given in full) | 210 nM | 4700 nM | 12000 nM |
| CC(C)CC1NC(=O)N([C@H]2C[C@H]3CC[C@]2(CS(=O)(=O)N2CCC4(CCc5ccccc54)CC2)C3(C)C)C1=O (stereo not given in full) | 92 nM | 1200 nM | 4200 nM |
| CC1(C)[C@@H]2CC[C@@]1(CS(=O)(=O)N1CCC3(CCc4ccccc43)CC1)[C@@H](N1C(=O)NC(CN)C1=O)C2 (stereo not given in full) | 35 nM | 490 nM | 2100 nM |
| CC1(C)[C@@H]2CC[C@@]1(CS(=O)(=O)N1CCC3(C=Cc4ccccc43)CC1)[C@@](O)(CCNC(=O)C1=CCC(=O)N=C1)C2 | 49 nM | 1000 nM | 2600 nM |
| CC1(C)[C@@H]2CC[C@@]1(CS(=O)(=O)N1CCC3(CCc4ccccc43)CC1)[C@@H](N1C(=O)CCC1C(=O)O)C2 (stereo not given in full) | 270 nM | > 3000 nM | > 3000 nM |
| CN(C)CC(=O)NCC(=O)N[C@H]1C[C@H]2CC[C@]1(CS(=O)(=O)N1CCC3(CCc4ccccc43)CC1)C2(C)C | 61 nM | > 300 nM | 3000 nM |
| CC1(C)[C@@H]2CC[C@@]1(CS(=O)(=O)N1CCC3(C=Cc4ccccc43)CC1)[C@@](O)(CCNC(=O)CC1CN3CCC1CC3)C2 (stereo not given in full) | 100 nM | 640 nM | 6200 nM |
| CC1(C)[C@@H]2CC[C@@]1(CS(=O)(=O)N1CCC3(CCc4ccccc43)CC1)[C@@H](NC(=O)C1CN3CCC1CC3)C2 (stereo not given in full) | 29 nM | 530 nM | 5500 nM |
| CC1(C)[C@@H]2CC[C@@]1(CS(=O)(=O)N1CCC3(CCc4ccccc43)CC1)[C@@H](NC(=O)CCc1ccccc1)C2 | 530 nM | 10000 nM | > 10000 nM |
| CC(=O)N[C@H]1C[C@H]2CC[C@]1(CS(=O)(=O)N1CCC3(CCc4ccccc43)CC1)C2(C)C | 390 nM | 7600 nM | 26000 nM |
| CC1(C)[C@@H]2CC[C@@]1(CS(=O)(=O)N1CCC3(CCc4ccccc43)CC1)[C@@H](N1C(=O)CC(CC(=O)O)C1=O)C2 (stereo not given in full) | 30 nM | 1600 nM | 2500 nM |
| CC1(C)[C@@H]2CC[C@@]1(CS(=O)(=O)N1CCC3(C=Cc4ccccc43)CC1)[C@@](O)(CNC(=O)c1ccncc1)C2 | 180 nM | 1200 nM | 10000 nM |
| CC1(C)[C@@H]2CC[C@@]1(CS(=O)(=O)N1CCC3(C=Cc4ccccc43)CC1)[C@@](O)(CNC(=O)c1n[nH]c(N)n1)C2 | 50 nM | 680 nM | 4800 nM |
| CC1(C)[C@@H]2CC[C@@]1(CS(=O)(=O)N1CCC3(CCc4ccccc43)CC1)[C@@H](N1C(=O)CNC1=O)C2 | 18 nM | 1100 nM | 2100 nM |
| CC1(C)[C@@H]2CC[C@@]1(CS(=O)(=O)N1CCC3(CCc4ccccc43)CC1)[C@@H](N1C(=O)NC(CC(=O)O)C1=O)C2 (stereo not given in full) | 50 nM | 1900 nM | 4100 nM |
| CC1(C)[C@@H]2CC[C@@]1(CS(=O)(=O)N1CCC3(CCc4ccccc43)CC1)[C@@H](N1C(=O)CN(CC#N)C1=O)C2 | 4.2 nM | 530 nM | 1700 nM |
| CC1(C)[C@@H]2CC[C@@]1(CS(=O)(=O)N1CCC3(CCc4ccccc43)CC1)[C@@H](NC(=O)C(N)CCC#N)C2 (stereo not given in full) | 46 nM | 1400 nM | 6500 nM |
| CC(=O)NC[C@@]1(O)C[C@H]2CC[C@]1(CS(=O)(=O)N1CCC3(C=Cc4ccccc43)CC1)C2(C)C | 130 nM | > 1000 nM | 10000 nM |
| Cn1cnc(CC(=O)N(CCS(C)(=O)=O)[C@H]2C[C@H]3CC[C@]2(CS(=O)(=O)N2CCC4(CCc5ccccc54)CC2)C3(C)C)c1 | 6 nM | 320 nM | 650 nM |
| CC1(C)[C@@H]2CC[C@@]1(CS(=O)(=O)N1CCC3(CCc4ccccc43)CC1)[C@@H](N1C(=O)CN(CC(=O)Nc3ncc[nH]3)C1=O)C2 | 5.9 nM | 500 nM | 740 nM |
| CC1(C)[C@@H]2CC[C@@]1(CS(=O)(=O)N1CCC3(CCc4ccccc43)CC1)[C@@H](NC(=O)c1cccs1)C2 | 620 nM | > 10000 nM | > 10000 nM |
| CC1(C)[C@@H]2CC[C@@]1(CS(=O)(=O)N1CCC3(CCc4ccccc43)CC1)[C@@H](NC(=O)c1ccccc1)C2 | 1000 nM | 10000 nM | > 10000 nM |
| CC1(C)[C@@H]2CC[C@@]1(CS(=O)(=O)N1CCC3(CCc4ccccc43)CC1)[C@@H](N1C(=O)CN(Cc3c[nH]cn3)C1=O)C2 | 12 nM | 370 nM | 940 nM |
| CC1(C)[C@@H]2CC[C@@]1(CS(=O)(=O)N1CCC3(C=Cc4ccccc43)CC1)C(=O)C2 | 1800 nM | > 10000 nM | > 10000 nM |
| CC1(C)[C@@H]2CC[C@@]1(CS(=O)(=O)N1CCC3(C=Cc4ccccc43)CC1)[C@@](O)(CCNC(=O)Cc1c[nH]cn1)C2 | 90 nM | > 300 nM | > 3000 nM |
| COC(=O)CNC(=O)N[C@H]1C[C@H]2CC[C@]1(CS(=O)(=O)N1CCC3(CCc4ccccc43)CC1)C2(C)C | 160 nM | > 3000 nM | > 3000 nM |
